Experimental data: ChEMBL document CHEMBL5357024, “MDM2 Antagonist Idasanutlin Reduces HDAC1/2 Abundance and Corepressor Partners but Not HDAC3” (ACS Med Chem Lett, 2024)

Legend:
Type in all cases: cell-based
[1] = target: T1, E3 ubiquitin-protein ligase Mdm2/Histone deacetylase 1 (Homo sapiens) (UniProt Q00987+Q13547); experiment: PROTAC activity at MDM2/HDAC1 in human HCT-116 cells assessed as decrease in HDAC1 abundance by measuring remaining activity at 0.1 uM measured after 24 hrs by Western blot analysis (reference value: 100%)
In short: (§1)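 HCT116 cells seeded in six-well plates for 24 h, then exposed 24 h to compound (0.01–10 μM) or DMSO in fresh medium. Lysis in Tris-HCl/NaCl/NP-40/Triton X-100 with protease inhibitor. Bradford-normalised 30 μg protein per lane. Quantitative Western blot used specific HDAC1, HDAC2, HDAC3, LSD1 or Sin3a antibodies with IRDye secondaries. Abundance compared with DMSO, n = 2 replicates.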

[2] = target: T1, E3 ubiquitin-protein ligase Mdm2/Histone deacetylase 1 (Homo sapiens); experiment: PROTAC activity at MDM2/HDAC1 in human HCT-116 cells assessed as decrease in HDAC1 abundance by measuring remaining activity at 1 uM measured after 24 hrs by Western blot analysis (reference value: 100%); in short: as §1
[3] = target: T1, E3 ubiquitin-protein ligase Mdm2/Histone deacetylase 1 (Homo sapiens); experiment: PROTAC activity at MDM2/HDAC1 in human HCT-116 cells assessed as decrease in HDAC1 abundance by measuring remaining activity at 10 uM measured after 24 hrs by Western blot analysis (reference value: 100%); in short: as §1
[4] = target: E3 ubiquitin-protein ligase Mdm2/Histone deacetylase 2 (Homo sapiens) (UniProt Q00987+Q92769); experiment: PROTAC activity at MDM2/HDAC2 in human HCT-116 cells assessed as decrease in HDAC2 abundance by measuring remaining activity at 10 uM measured after 24 hrs by Western blot analysis (reference value: 100%); in short: as §1
[5] = target: T2, E3 ubiquitin-protein ligase Mdm2/Histone deacetylase 3 (Homo sapiens) (UniProt Q00987+O15379); experiment: PROTAC activity at MDM2/HDAC3 in human HCT-116 cells assessed as reduction in HDAC3 abundance by measuring remaining activity at 10 uM measured after 24 hrs by Western blot analysis (reference value: 100%)
In short: (§2)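 HCT116 cells in DMEM with 10% FBS and glutamine/penicillin/streptomycin at 37 °C, 5% CO2. Seeded 4 × 10^5 cells/well, after 24 h treated 24 h with DMSO or compound in fresh medium. Lysed in Tris-HCl/NaCl/NP-40/Triton X-100 buffer with protease inhibitor, Bradford-quantified, 30 μg protein per lane. Quantitative Western blot with specific HDAC1/2/3 antibodies, IRDye secondaries, infrared imaging, versus DMSO. n = 2 replicates.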

[6] = target: T1, E3 ubiquitin-protein ligase Mdm2/Histone deacetylase 1 (Homo sapiens); experiment: PROTAC activity at MDM2/HDAC1 in human HCT-116 cells assessed as decrease in HDAC1 abundance by measuring remaining activity at 0.5 uM measured after 24 hrs by Western blot analysis (reference value: 100%); in short: as §1
[7] = target: T2, E3 ubiquitin-protein ligase Mdm2/Histone deacetylase 3 (Homo sapiens); experiment: PROTAC activity at MDM2/HDAC3 in human HCT-116 cells assessed as reduction in HDAC3 abundance by measuring remaining activity at 0.05 uM measured after 24 hrs by Western blot analysis; in short: as §2
[8] = target: T2, E3 ubiquitin-protein ligase Mdm2/Histone deacetylase 3 (Homo sapiens); experiment: PROTAC activity at MDM2/HDAC3 in human HCT-116 cells assessed as reduction in HDAC3 abundance by measuring remaining activity at 2.5 uM measured after 24 hrs by Western blot analysis; in short: as §2
[9] = target: T2, E3 ubiquitin-protein ligase Mdm2/Histone deacetylase 3 (Homo sapiens); experiment: PROTAC activity at MDM2/HDAC3 in human HCT-116 cells assessed as reduction in HDAC3 abundance by measuring remaining activity at 5 uM measured after 24 hrs by Western blot analysis; in short: as §2
[10] = target: T3, Paired amphipathic helix protein Sin3a (Homo sapiens) (UniProt Q96ST3); experiment: Induction of SIN3A degradation in human HCT-116 cells assessed as reduction in SIN3A abundance by measuring remaining activity at 0.25 uM measured after 24 hrs by Western blot analysis (reference value: 100%); in short: as §1
T3 sequence (whole entry): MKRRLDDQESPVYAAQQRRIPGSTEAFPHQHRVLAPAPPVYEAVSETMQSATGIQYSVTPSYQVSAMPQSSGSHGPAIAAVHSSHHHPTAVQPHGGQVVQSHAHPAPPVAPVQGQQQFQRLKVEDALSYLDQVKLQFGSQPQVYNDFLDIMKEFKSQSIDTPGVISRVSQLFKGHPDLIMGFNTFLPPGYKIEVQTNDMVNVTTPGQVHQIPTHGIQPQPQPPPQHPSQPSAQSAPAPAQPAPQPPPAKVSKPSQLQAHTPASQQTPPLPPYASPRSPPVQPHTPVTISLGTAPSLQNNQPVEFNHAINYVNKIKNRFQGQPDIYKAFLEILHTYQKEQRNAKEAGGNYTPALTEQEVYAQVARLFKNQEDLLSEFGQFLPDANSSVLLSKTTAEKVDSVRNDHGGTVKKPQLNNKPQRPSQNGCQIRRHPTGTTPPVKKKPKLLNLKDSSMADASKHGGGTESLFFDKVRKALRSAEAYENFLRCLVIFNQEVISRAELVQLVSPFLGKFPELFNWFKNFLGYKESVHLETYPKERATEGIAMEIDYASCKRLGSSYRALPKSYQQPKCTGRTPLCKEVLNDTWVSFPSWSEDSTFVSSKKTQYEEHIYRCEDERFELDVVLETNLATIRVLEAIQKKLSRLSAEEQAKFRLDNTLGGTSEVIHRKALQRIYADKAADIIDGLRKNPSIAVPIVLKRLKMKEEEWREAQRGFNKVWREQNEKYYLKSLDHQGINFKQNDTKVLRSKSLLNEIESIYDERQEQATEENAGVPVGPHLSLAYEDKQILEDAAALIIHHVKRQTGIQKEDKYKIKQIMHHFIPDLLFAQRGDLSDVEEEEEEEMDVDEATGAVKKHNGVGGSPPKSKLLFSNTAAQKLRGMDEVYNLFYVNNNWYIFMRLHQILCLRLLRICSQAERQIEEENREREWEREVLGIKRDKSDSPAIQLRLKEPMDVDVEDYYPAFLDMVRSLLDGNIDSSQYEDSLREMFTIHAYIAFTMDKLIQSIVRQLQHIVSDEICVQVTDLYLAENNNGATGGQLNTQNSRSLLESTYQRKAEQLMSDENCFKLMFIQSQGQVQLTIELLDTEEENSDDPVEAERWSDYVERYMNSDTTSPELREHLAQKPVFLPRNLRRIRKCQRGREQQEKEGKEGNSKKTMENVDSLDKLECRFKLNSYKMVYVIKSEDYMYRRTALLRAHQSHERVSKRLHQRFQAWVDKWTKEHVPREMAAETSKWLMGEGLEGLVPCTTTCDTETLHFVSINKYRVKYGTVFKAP

[11] = target: T3, Paired amphipathic helix protein Sin3a (Homo sapiens); experiment: Induction of SIN3A degradation in human HCT-116 cells assessed as reduction in SIN3A abundance by measuring remaining activity at 0.5 uM measured after 24 hrs by Western blot analysis (reference value: 100%); in short: as §1
[12] = target: Lysine-specific histone demethylase 1A (Homo sapiens) (UniProt O60341); experiment: Induction of LSD1 degradation in human HCT-116 cells assessed as reduction in LSD1 abundance by measuring remaining activity at 0.05 uM measured after 24 hrs by Western blot analysis (reference value: 100%); in short: as §1

T1 sequence (Q00987 whole entry, looked up): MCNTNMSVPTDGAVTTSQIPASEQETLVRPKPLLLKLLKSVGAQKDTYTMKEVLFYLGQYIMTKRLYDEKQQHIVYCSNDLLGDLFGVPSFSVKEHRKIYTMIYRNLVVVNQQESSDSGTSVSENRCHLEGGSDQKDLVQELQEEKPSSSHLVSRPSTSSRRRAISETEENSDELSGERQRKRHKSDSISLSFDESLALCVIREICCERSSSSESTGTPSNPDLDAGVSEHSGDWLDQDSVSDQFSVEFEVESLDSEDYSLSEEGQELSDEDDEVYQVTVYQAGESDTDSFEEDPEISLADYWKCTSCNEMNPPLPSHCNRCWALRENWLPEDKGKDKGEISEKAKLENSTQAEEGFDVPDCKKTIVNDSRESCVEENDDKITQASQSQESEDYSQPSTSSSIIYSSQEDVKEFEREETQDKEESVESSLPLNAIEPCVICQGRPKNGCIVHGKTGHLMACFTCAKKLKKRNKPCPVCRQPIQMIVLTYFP
T1 sequence (Q13547 whole entry, looked up): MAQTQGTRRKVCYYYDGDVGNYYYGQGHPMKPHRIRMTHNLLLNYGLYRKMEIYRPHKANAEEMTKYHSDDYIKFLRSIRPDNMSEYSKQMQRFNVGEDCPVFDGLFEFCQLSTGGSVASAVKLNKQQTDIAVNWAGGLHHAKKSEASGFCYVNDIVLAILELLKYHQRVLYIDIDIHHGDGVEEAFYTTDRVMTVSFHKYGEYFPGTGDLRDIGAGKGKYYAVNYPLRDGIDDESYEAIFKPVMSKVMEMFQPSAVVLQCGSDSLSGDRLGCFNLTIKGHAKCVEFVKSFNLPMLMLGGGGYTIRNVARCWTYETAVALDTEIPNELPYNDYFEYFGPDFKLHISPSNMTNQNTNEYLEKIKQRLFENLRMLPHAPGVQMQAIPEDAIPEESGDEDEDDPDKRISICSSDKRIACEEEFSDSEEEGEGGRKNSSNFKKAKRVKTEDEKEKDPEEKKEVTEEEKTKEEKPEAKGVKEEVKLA
T2 sequence (O15379 whole entry, looked up): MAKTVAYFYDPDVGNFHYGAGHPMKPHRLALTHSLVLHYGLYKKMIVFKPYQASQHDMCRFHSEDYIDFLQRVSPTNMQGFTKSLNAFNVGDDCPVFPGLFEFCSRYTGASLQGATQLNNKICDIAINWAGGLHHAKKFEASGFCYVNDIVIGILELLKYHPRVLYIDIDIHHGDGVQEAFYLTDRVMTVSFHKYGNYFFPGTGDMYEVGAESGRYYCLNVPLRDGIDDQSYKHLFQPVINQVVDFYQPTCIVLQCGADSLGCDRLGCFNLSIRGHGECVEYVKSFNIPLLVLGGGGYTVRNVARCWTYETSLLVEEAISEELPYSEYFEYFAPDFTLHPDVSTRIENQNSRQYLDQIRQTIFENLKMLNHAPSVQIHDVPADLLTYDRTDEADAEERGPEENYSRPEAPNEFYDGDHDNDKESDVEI
T2 sequence (Q00987 whole entry, looked up): as the sequence (Q00987 whole entry, looked up) above
Chain of E3 ubiquitin-protein ligase Mdm2/Histone deacetylase 2 (Homo sapiens) (Q00987 whole entry, looked up): as above
Chain of E3 ubiquitin-protein ligase Mdm2/Histone deacetylase 2 (Homo sapiens) (Q92769 whole entry, looked up): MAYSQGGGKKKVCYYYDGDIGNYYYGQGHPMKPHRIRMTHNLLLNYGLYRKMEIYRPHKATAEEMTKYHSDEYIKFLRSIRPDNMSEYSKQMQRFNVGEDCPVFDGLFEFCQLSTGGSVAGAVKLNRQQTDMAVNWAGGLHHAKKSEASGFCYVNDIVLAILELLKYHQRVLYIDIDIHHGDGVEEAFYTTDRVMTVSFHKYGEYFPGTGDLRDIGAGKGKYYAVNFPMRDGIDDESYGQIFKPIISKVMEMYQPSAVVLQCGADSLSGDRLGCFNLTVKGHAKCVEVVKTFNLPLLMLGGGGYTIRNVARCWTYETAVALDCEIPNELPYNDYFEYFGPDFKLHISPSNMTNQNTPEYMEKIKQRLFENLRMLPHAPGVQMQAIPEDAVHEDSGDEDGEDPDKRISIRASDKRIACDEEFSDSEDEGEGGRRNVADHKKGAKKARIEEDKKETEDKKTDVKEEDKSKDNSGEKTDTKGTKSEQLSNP

COc1cc(C(=O)NCCOCCOCCOCCOCCC(=O)Nc2ccc(C(=O)Nc3ccccc3N)cc2)ccc1NC(=O)[C@@H]1N[C@@H](CC(C)(C)C)[C@](C#N)(c2ccc(Cl)cc2F)[C@H]1c1cccc(Cl)c1F
Activity [1]: 84% | Activity [2]: 43% | Activity [3]: 36% | Activity [4]: 54% | Activity [5]: 91% | Activity [6]: 67% | Activity [7]: 105% | Activity [8]: 112% | Activity [9]: 105% | Activity [10]: 92% | Activity [11]: 79% | Activity [12]: 95%
